# Assay outcomes as filed in PubChem BioAssay.
# Most compounds without a hit are left out; they make up all but 1.9% or so of the library.
# Rce1 inh = blocks yeast Ras-converting enzyme; Q03530; yeast membranes, quenched prenylated peptide cleavage fluorescence; calls only; hit rate 0.27% among 290,000; AID 2563;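 active = fall in fluorescence gain of 50% or more versus controls, with final raw signal at or below 3038400; inconclusive = same 50% fall but final raw signal above 3038400; inactive = fall in fluorescence gain under 50%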
# Target sequence (Q03530 whole entry, looked up): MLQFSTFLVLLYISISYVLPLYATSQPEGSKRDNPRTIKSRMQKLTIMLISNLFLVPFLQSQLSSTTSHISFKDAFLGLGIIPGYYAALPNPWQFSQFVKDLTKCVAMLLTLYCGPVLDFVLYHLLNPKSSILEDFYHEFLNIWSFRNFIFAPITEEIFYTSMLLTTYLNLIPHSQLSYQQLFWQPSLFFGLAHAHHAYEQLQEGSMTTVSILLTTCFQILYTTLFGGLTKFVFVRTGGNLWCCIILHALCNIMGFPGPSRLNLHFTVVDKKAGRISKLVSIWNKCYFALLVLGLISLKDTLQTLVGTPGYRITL
# Yeast superoxide = yeast age-related superoxide inhibition as caloric restriction mimetic; S. cerevisiae aged cells, superoxide DHE fluorescence; stronger effect = lower value; superoxide response (% of plate mean), % at 10 µM; hit rate 0.18% among 330,000; AID 2690;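 active = superoxide response under a set limit, about three screen SD below normal, cut at about 65% in these data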;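 also: yeast aged for seven days with compound at 30 °C before DHE staining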
# V-ATPase pH = yeast V-ATPase proton transport regulation by pHLuorin | hit rate 0.37% among 350,000 | AID 504577 | S. cerevisiae, pHLuorin cytosolic pH fluorescence | response, % at 10 µM; in the data active = response mostly above about 7.3%, no sharp cut-off; inactive = mostly below about 5.4%; also: actives read high
# T cell HTS = T cell immune modulators affecting CD8 T cell-vesicle binding; 2C CD8+ T cell-vesicle binding, flow cytometry; stronger effect = lower value; response (vesicle binding), % at 7 µM; hit rate 0.068% among 330,000;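 active = response, share of CD8 T cells binding vesicles, and their 90th percentile fluorescence all below set limits, cut at about 80% in these data, passing the limit was not always enough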;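 also: values below 100% mean blocked vesicle binding to the CD8+ T cells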
#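 System: murine 2C transgenic CD8+ T lymphocytes; also added: QL9-loaded Drosophila micro-vesicles; times: binding 1.5 h at 37 °C; measured by: flow cytometry, PE anti-B7-1 (FL2) versus Alexa647 anti-CD8 (FL8), PFA-fixed; control set: Peptide-free naked vesicles (low) and QL9 vesicles with 0.7% DMSO vehicle (high)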
# KLK7 zymogen act = activators of human kallikrein-7 zymogen; AID 652039; hit rate 0.9% among 370,000; purified proKLK7, EDANS-DABCYL substrate fluorescence; 100% is mature enzyme control, 0% vehicle; P49862; activation, % at 7 µM;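 active = activation above the mean of all tested compounds plus 3 SD, computed per campaign excluding outliers beyond control limits, cut at about 13% in these data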
# Target sequence (P49862 whole entry, looked up): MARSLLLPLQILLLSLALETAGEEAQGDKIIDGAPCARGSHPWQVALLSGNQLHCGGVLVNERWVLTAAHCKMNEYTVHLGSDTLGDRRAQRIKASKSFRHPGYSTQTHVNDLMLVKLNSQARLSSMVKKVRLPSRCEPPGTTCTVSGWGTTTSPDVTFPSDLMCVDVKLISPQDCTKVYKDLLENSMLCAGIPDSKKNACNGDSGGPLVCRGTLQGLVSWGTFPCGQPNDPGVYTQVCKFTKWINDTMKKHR
# MIN6 prolif = induces beta-cell replication in MIN6 cells. hit rate 0.29% among 330,000. MIN6 cells proliferation, ATPlite luminescence, 48 h; cells starved in 0.2% serum; 100% = growth in 10% serum. proliferation, % at 10 µM;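 active = compounds whose signal lies at least 3.5 SD above the mean of all wells on their plate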
# proKLK7 act conf = confirmation of human kallikrein-7 zymogen activators. shares compounds with KLK7 zymogen act. purified proKLK7, EDANS-DABCYL substrate fluorescence; scaled: vehicle 0, mature enzyme 100. activation, % at 7 µM. hit rate 68% among 3,200;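 active = activation, as change over the incubation, above the mean of all tested compounds plus 3 SD, cut at about 13% in these data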
# EDANS interfere = optically interferes with EDANS-DABCYL signal, flagging KLK7 hits | shares compounds with KLK7 zymogen act | EDANS-DABCYL substrate fluorescence interference, no enzyme, 4 h; solvent 0%, active enzyme control 100% | activation, % at 7 µM | hit rate 80% among 3,200 | AID 686952;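 active = activation above the all-compound mean plus 3 SD, ignoring values outside control-based bounds, cut at about 4.8% in these data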;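 also: value is the 4 h activation minus the activation read at time zero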
# EDANS interf = optically interferes with EDANS-DABCYL fluorescence, kallikrein-7 activator counter-screen; AID 720493; shares compounds with KLK7 zymogen act; EDANS-DABCYL peptide fluorescence interference, no enzyme; EC50, µM; hit rate 20% among 250;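 active = compounds that raise the fluorescence signal in this interference counterscreen, with EC50 at or below 10 µM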;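 also: intact quenched peptide substrate alone read at 355 nm excitation and 520 nm emission; signal is fluorescence gain from T0 to T4 after four hours at room temperature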
# Numbers stand for hits; - = inactive; ? = inconclusive; . = no result given.
SMILES,Rce1 inh,Yeast superoxide,V-ATPase pH,T cell HTS,KLK7 zymogen act,MIN6 prolif,proKLK7 act conf,EDANS interfere,others
Cc1cccc(CNC(=O)NC2CCCCN(Cc3cccc(Cl)c3)C2=O)c1 (stereo unspecified),.,.,.,.,-,.,.,.,
Nc1cc2sc(-c3ccc(C(=O)O)cc3)nc2cc1Cl,-,-,-,-,51,-,68,75,
CCC(=O)Nc1ccc(C(=O)COC(=O)Cc2ccsc2)cc1,.,-,-,-,-,-,.,.,
COc1ccc(CCNC(=O)c2ccc3c(c2)ncn3C2CCCCC2)cc1,.,.,.,.,-,.,.,.,
COc1cc(C(Nc2ccccn2)c2c(NC(=O)c3ccco3)sc(C)c2C)cc(OC)c1OC (stereo unspecified),-,-,-,-,26,-,-,-,
CCN1C(=O)c2cccc3c(S(=O)(=O)NC(Cc4ccccc4)C(=O)O)ccc1c23 (stereo unspecified),-,-,-,-,51,-,66,67,
O=c1cc(CN2CCN(S(=O)(=O)c3ccc4c(c3)OCCO4)CC2)c2ccc(O)cc2o1,-,-,-,-,43,-,62,67,
COCCN(CCOC)Cc1c(O)ccc2c1O/C(=C\c1ccco1)C2=O,-,-,-,-,19,-,23,27,
CC(C)(C)C1CCC(C(=O)Nc2ccccc2N2CCOCC2)CC1 (stereo unspecified),.,-,-,-,-,-,.,.,
Cc1ccc2nc(-c3ccc(NC(=O)CSc4nnc(-c5ccccc5)n4Cc4ccco4)cc3)sc2c1,.,.,.,.,127.7,.,297.2,333.1,
O=C(O)CCCNC(=O)CC1S/C(=N/N=C/c2ccccc2O)NC1=O (stereo unspecified),-,-,-,-,25,-,27,34,
COc1ccc(-c2cc(-c3ccccc3)nc(=O)[nH]2)cc1,-,-,-,-,62,-,31,46,
CCOC(=O)N1CCN(C(=O)C[C@@H]2C[C@@]3(C(=O)OC)CCCCC=C3N(Cc3ccc(Cl)cc3Cl)C2=O)CC1,.,.,.,.,-,.,.,.,
O=C(OCc1cc(=O)oc2cc(O)ccc12)c1cc(S(=O)(=O)N2CCOCC2)ccc1F,-,-,-,-,644,-,677,654,
CC1CN(C(=O)c2cc3c(=O)n4ccccc4nc3s2)CC(C)O1 (stereo unspecified),-,-,-,-,26,-,42,40,
O=S1(=O)CC(N2CCN(CC3CC3)CC2)CN1Cc1ccc(F)cc1 (stereo unspecified),.,.,.,.,-,.,.,.,
COC(=O)C1CCN(C(=O)c2cc(-c3ccco3)nc3ccccc23)CC1,.,-,-,-,47.8,-,36.0,27.4,EDANS interf=-
CC1CN(Cc2cc(=O)oc3cc(O)c(Cl)cc23)CC(C)O1 (stereo unspecified),-,-,-,-,87,-,73,70,
COc1ccc(OC)c(C=Nc2ccccc2-c2nc3ccccc3[nH]2)c1,-,-,-,-,31,-,-,-,
CCCc1cc2c(O)ccc(O)c2c(=O)o1,.,.,.,.,35.9,.,255.6,268.2,
CN1Cc2c(N3CCOCC3)nc(SCCC#N)c(C#N)c2CC1(C)C,-,-,-,-,-,-,.,.,
COc1ccc(/C=C(\NC(=O)c2ccccc2)C(=O)N/N=C/c2sccc2C)cc1,-,-,-,-,-,-,.,.,
CCOC(=O)c1c(C)[nH]c(C)c1C(=O)COC(=O)CSc1ccc(C)cc1,.,-,-,-,-,-,.,.,
CCCC1OC23CCCCC2C(C#N)(C(=N)O3)C1(C#N)C#N (stereo unspecified),-,-,-,-,-,-,.,.,
Cc1ccc(NC(=O)CNNC(=O)c2cccc([N+](=O)[O-])c2)cc1[N+](=O)[O-],.,-,-,-,-,-,.,.,
SMILES,Rce1 inh,Yeast superoxide,V-ATPase pH,T cell HTS,KLK7 zymogen act,MIN6 prolif,proKLK7 act conf,EDANS interfere,others
CCOC(=O)[C@]12CCCC3=C1N(CCC3)C(=O)[C@@H](CC(=O)NCc1ccc(OC)c(OC)c1)C2,.,.,.,.,-,.,.,.,
Cc1ccc(S(=O)(=O)NN2C(=O)c3ccccc3NC2c2ccco2)cc1 (stereo unspecified),-,-,-,-,-,-,.,.,
Cc1cccn2c(=O)c3cc(C(=O)NCc4cccnc4)c(=N)n(C(C)C)c3nc12,?,-,-,-,134,-,51,67,
CCN(CC)C(=O)c1ccc(CS(=O)(=O)Cc2ccccc2)cc1,-,-,-,-,-,-,.,.,
Cc1cccc(C)c1N(CC(=O)NCc1ccco1)C(=O)CNS(=O)(=O)c1ccc(F)cc1,-,-,-,-,-,-,.,.,
COc1c(C)cc(C(O)c2ncc(-c3cccc(F)c3)[nH]2)cc1C (stereo unspecified),.,.,.,.,-,.,.,.,
COC(=O)CSc1ccc(C#N)c(SCC(=O)OC)c1,-,-,-,-,16.7,-,26.9,27.1,
CC(C)Sc1nc(N2CCOCC2)c2c(c1C#N)CC(C)(C)N(C)C2,-,-,-,-,35.2,-,-,-,
Cc1ccc(-c2csc3ncnc(N4CCN(S(=O)(=O)c5cccs5)CC4)c23)cc1,.,-,-,-,.,-,.,.,
CCOc1ccc(/C=C/C(=O)Nc2ccc(C(N)=O)cc2)cc1OC,-,-,-,-,42,-,85,94,
COC(=O)C1=CN(Cc2ccccc2)C=C(C(=O)OC)C1c1ccc(OC)c(OC)c1,.,-,-,-,-,-,.,.,
Cc1cc(C(=O)N2CCC(CO)(Cc3cccc(C(F)(F)F)c3)CC2)n[nH]1,-,-,-,-,-,-,.,.,
CS(=O)(=O)NN1C(=O)c2ccccc2NC1c1ccccc1O (stereo unspecified),-,-,-,-,35.8,-,-,6.4,
O=C(Nc1ccccc1C(=O)NCc1ccco1)c1ccco1,-,-,-,-,-,-,.,.,
COCCNC(=O)Cc1c(C)c2c(cc(C)c3c(C)coc32)oc1=O,-,-,-,-,15.5,-,-,-,
CN1CCSc2ccc(C(=O)Nc3cc(F)ccc3F)cc21,-,-,-,-,15.5,-,-,12.2,
COC(=O)[C@]12C[C@H](CC(=O)NCC34CC5CC(CC(C5)C3)C4)C(=O)N(CCc3ccc(OC)c(OC)c3)C1=C[C@H](C(C)C)O[C@@H]2C1CC1,.,.,.,.,-,.,.,.,
O=C(O)c1cc(N=Cc2c(O)c3ccccc3oc2=O)ccc1O,-,-,-,-,150,-,398,355,
CC(=O)c1ccc(-c2ccc(C(=O)NC3CC(C)(C)NC(C)(C)C3)o2)cc1,?,-,-,-,34,-,18,24,
CC(NC(=O)COC(=O)CCC(=O)c1ccc(F)cc1)c1ccccc1 (stereo unspecified),.,-,-,-,-,-,.,.,
